Data published in ChEMBL document CHEMBL1156908, “Characterization of tunable piperidine and piperazine carbamates as inhibitors of endocannabinoid hydrolases” (J Med Chem, 2010).
Activity calls are given as the source filed them. The calls are words filed in the database; no cut-off is given here.

Legend:
Monoglyceride lipase = molecular target: T1, Monoglyceride lipase (Mus musculus, UniProt O35678); test: Inhibition of MAGL in mouse brain membrane; format: cell membranes
T1 sequence (O35678 whole entry): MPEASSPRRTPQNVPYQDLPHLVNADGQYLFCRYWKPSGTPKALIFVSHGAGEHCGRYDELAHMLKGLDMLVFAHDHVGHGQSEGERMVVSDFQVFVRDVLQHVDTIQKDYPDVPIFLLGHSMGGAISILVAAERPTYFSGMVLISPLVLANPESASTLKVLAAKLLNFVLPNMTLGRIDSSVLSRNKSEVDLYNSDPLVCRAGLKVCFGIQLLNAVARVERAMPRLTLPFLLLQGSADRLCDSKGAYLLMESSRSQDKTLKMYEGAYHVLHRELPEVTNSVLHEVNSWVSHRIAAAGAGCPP
How it was run: (§1)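 Mouse brain membrane fraction (Dounce homogenized in PBS pH 7.5, 1,400 × g debris spin, 64,000 × g 45 min pellet, resuspended) at 1 mg/ml in PBS. Inhibitor preincubated 30 min at 37°C, then FP-rhodamine 1 μM final for 30 min at 25°C. SDS-PAGE with in-gel fluorescence scanning. IC50 from fitted integrated band intensities, mean of at least triplicates.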

[1] = molecular target: T2, Patatin-like phospholipase domain-containing protein 6 (Mus musculus) (UniProt Q3TRM4); test: Inhibition of NTE in mouse brain membrane at 100 uM; format: cell membranes
T2 sequence (whole entry): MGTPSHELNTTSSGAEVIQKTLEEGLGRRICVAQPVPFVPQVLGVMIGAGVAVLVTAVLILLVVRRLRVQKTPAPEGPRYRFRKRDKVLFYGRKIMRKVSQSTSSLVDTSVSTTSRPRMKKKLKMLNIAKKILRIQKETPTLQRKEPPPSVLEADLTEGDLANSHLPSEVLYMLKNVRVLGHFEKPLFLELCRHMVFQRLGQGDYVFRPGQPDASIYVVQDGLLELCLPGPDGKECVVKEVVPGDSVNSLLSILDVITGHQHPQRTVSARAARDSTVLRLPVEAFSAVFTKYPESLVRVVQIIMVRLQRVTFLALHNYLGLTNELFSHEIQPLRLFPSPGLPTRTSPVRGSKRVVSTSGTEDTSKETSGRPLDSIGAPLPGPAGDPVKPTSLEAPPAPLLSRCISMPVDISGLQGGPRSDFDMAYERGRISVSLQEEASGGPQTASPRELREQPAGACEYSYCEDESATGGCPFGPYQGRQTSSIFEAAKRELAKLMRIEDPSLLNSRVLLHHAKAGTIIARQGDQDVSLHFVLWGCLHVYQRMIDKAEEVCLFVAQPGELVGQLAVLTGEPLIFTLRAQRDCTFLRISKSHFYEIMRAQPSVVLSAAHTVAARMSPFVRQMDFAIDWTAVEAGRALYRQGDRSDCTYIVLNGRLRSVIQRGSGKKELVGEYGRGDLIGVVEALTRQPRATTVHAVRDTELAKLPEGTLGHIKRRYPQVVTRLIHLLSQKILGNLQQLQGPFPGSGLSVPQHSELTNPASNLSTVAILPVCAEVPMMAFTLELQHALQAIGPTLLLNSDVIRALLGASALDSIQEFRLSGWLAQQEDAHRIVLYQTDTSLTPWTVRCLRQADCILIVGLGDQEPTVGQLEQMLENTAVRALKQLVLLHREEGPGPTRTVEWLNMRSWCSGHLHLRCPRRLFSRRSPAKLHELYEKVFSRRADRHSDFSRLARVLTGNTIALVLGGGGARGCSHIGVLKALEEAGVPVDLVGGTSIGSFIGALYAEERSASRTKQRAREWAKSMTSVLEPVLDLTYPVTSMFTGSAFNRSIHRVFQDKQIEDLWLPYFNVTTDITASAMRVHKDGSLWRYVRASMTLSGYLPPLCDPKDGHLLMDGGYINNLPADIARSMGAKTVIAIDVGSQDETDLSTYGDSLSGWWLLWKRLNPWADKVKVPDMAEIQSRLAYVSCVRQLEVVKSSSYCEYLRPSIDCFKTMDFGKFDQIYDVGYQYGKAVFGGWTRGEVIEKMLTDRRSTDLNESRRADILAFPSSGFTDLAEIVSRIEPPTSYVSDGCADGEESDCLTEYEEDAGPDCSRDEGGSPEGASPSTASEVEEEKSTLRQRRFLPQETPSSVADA
How it was run: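 Competitive ABPP on mouse brain membrane proteome at 1 mg/ml in PBS. Inhibitor at 100 μM for 30 min at 37°C, then FP-rhodamine 1 μM final for 30 min at 25°C. SDS-PAGE and in-gel fluorescence scanning. Percent loss of NTE band labeling.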

[2] = molecular target: T3, Monoacylglycerol lipase ABHD6 (Mus musculus, UniProt Q8R2Y0); test: Inhibition of ABHD6 in mouse brain membrane; format: cell membranes; how it was run: as §1
T3 sequence (Q8R2Y0 whole entry): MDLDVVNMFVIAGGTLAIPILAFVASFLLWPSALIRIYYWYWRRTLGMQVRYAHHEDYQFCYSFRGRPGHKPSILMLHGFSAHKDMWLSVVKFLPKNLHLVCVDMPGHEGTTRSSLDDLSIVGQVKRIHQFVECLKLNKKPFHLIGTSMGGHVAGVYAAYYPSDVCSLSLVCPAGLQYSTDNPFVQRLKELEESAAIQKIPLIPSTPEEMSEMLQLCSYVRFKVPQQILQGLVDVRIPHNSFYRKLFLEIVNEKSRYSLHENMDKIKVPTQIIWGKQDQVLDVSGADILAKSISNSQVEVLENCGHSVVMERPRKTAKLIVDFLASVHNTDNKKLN

[3] = molecular target: T4, Fatty-acid amide hydrolase 1 (Mus musculus, UniProt O08914); test: Inhibition of FAAH in mouse brain membrane; format: cell membranes; how it was run: as §1
T4 sequence (O08914 whole entry): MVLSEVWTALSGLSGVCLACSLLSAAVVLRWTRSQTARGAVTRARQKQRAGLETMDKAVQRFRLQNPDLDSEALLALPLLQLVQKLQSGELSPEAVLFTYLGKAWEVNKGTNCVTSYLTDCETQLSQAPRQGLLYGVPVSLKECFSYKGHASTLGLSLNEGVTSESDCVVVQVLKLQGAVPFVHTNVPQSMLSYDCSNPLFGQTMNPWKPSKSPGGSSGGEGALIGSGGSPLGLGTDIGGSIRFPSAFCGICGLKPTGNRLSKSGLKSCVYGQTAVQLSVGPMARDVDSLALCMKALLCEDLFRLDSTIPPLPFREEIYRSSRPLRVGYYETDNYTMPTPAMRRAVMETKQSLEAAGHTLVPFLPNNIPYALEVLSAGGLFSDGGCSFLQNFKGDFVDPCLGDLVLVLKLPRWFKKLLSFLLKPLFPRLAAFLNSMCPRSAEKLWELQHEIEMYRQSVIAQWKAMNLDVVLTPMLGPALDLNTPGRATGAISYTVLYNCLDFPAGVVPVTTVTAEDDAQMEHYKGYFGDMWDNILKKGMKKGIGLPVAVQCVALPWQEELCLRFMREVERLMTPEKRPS

[4] = molecular target: T5, Patatin-like phospholipase domain-containing protein 6 (Mus musculus, UniProt Q3TRM4); test: Inhibition of NTE in mouse brain membrane; format: cell membranes; how it was run: as §1
T5 sequence (Q3TRM4 whole entry): T2 sequence (whole entry)

Mus musculus [5] = test: In vivo inhibition of MAGL in mouse at 100 mg/kg, po; format: functional, organism-based; design: dose 100 mg/kg
Mus musculus [6] = test: In vivo inhibition of MAGL in mouse at 20 mg/kg, ip; format: functional, organism-based; design: dose 20 mg/kg
Mus musculus [7] = test: In vivo inhibition of FAAH in mouse at 20 mg/kg, ip; format: functional, organism-based; design: dose 20 mg/kg
Mus musculus [8] = test: In vivo inhibition of FAAH in mouse at 100 mg/kg, po; format: functional, organism-based; design: dose 100 mg/kg
Mus musculus [9] = test: Toxicity in mouse assessed as death at 20 mg/kg, ip for 6 days; format: organism-based; design: dose 20 mg/kg, route intraperitoneal; settings: in vivo, 144 h

SMILES | IC50 (Monoglyceride lipase) [nM] | inhibition [1] [%] | IC50 [2] [nM] | IC50 [3] [nM] | IC50 [4] [nM] | Activity (Mus musculus [5]) | Activity (Mus musculus [6]) | Activity (Mus musculus [7]) | Activity (Mus musculus [8]) | Activity (Mus musculus [9])
O=C(Oc1ccc([N+](=O)[O-])cc1)N1CCN(Cc2ccc(-c3ccccc3OC(F)(F)F)o2)CC1 | 70 | 81 | 180 | 5 | 570 |  |  |  |  | 
COc1ccc(Oc2cccc(CN3CCN(C(=O)Oc4ccc([N+](=O)[O-])cc4)CC3)c2)cc1 | 130 | 60 | 460 | 90 | 2900 |  |  |  |  | 
O=C(Oc1ccc([N+](=O)[O-])cc1)N1CCN(Cc2cc(Br)ccc2O)CC1 | 90 | 73 | 130 | 720 | 3240 |  |  |  |  | 
O=C(Oc1ccc([N+](=O)[O-])cc1)N1CCN(Cc2cccc(Oc3ccccc3)c2)CC1 |  | 50 | 50 | 13 | > 50000 | inactive | inactive | inactive | inactive | Non-toxic
O=C(Oc1ccc([N+](=O)[O-])cc1)N1CCN(Cc2cccc(Oc3cccc(C(F)(F)F)c3)c2)CC1 | 300 | 57 | 320 | 5 | 14400 |  |  |  |  | 
O=C(Oc1ccc([N+](=O)[O-])cc1)N1CCN(Cc2cccc(Oc3cc(Cl)cc(Cl)c3)c2)CC1 | > 100000 | 0 | > 100000 | > 100000 | > 100000 |  |  |  |  | 
Cc1ccc(Oc2cccc(CN3CCN(C(=O)Oc4ccc([N+](=O)[O-])cc4)CC3)c2)cc1 | 500 | 70 | 1130 | 40 | 3000 |  |  |  |  | 
